Measurements from ChEMBL document CHEMBL1135679, “Potent delta-opioid receptor agonists containing the Dmt-Tic pharmacophore” (J Med Chem, 2002).
Square brackets hold non-standard residues; d marks the D form. Peptide text beside a SMILES is read from it. Dmt = Cc1cc(O)cc(C)c1C[C@H](N)C(=O)O; Tic = O=C(O)[C@@H]1Cc2ccccc2CN1

Columns and labels:
[1] = target: Delta-type opioid receptor (Mus musculus, UniProt P32300); assay: In vitro inhibitory activity against electrically evoked contractions of in mouse vas deferens (MVD); type: functional, tissue-based
Chain of Delta-type opioid receptor (Mus musculus, UniProt P32300) (P32300 whole entry): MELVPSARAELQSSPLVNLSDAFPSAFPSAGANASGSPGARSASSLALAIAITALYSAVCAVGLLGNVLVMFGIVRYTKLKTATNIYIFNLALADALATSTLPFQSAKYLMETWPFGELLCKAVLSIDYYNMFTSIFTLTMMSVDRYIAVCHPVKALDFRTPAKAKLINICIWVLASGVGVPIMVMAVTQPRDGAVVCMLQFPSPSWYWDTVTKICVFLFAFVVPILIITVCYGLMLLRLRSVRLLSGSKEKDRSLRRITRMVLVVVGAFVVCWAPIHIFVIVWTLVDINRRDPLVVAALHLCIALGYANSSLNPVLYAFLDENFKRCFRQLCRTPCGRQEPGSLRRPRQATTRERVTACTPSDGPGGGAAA

[2] = target: Mu-type opioid receptor (Cavia porcellus, UniProt P97266); assay: In vitro inhibitory activity against electrically evoked contractions of guinea pig ileum (GPI); type: functional, tissue-based
Chain of Mu-type opioid receptor (Cavia porcellus, UniProt P97266) (P97266 whole entry): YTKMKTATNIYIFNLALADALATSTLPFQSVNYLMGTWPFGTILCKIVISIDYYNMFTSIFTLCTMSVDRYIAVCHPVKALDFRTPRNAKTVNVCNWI
Summary of the method: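 Isolated tissue bioassay. IC50 read from concentration–response curves of agonist inhibition. Mean ± SE of at least five fresh tissue samples, with an internal standard peptide run for each tissue.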

[3] = Relative binding to mu and delta opioid receptors (ratio of Ki)
[4] = target: Mu-type opioid receptor (Rattus norvegicus, UniProt P33535); assay: Inhibition of [3H]DAGO binding to Opioid receptor mu 1 of rat brain P2 synaptosomes; type: subcellular
Chain of Mu-type opioid receptor (Rattus norvegicus, UniProt P33535) (P33535 whole entry): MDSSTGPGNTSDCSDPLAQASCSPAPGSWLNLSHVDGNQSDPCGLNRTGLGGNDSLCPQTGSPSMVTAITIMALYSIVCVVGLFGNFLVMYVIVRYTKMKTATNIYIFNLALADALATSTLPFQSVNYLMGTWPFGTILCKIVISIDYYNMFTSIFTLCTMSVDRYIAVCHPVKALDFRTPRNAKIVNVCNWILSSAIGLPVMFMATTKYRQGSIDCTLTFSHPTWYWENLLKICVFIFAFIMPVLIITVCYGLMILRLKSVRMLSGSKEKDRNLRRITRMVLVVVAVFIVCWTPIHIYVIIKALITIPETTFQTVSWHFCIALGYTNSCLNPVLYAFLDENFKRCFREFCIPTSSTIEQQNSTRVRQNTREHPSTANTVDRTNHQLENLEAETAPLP
Summary of the method: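 Competition binding on rat brain P2 synaptosomes. Synaptosomes were preincubated 60 min at room temperature in 0.1 M NaCl, 0.4 mM GDP, 50 mM HEPES pH 7.5 and 50 µg/mL soybean trypsin inhibitor to strip endogenous opioids, then washed, stored at -80 °C, and labelled with [3H]DAGO. Incubation ran 2 h at room temperature to equilibrium. Nonspecific binding was set with 2 µM unlabelled peptide. Bound ligand was collected by GF/C filtration and counted. Five to eight doses in duplicate, 3–5 repetitions on separate preparations, mean ± SE. Ki by Cheng–Prusoff.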

[5] = target: Delta-type opioid receptor (Rattus norvegicus, UniProt P33533); assay: Inhibition of [3H]DPDPE binding to Opioid receptor delta 1 of rat brain P2 synaptosomes; type: subcellular
Chain of Delta-type opioid receptor (Rattus norvegicus, UniProt P33533) (P33533 whole entry): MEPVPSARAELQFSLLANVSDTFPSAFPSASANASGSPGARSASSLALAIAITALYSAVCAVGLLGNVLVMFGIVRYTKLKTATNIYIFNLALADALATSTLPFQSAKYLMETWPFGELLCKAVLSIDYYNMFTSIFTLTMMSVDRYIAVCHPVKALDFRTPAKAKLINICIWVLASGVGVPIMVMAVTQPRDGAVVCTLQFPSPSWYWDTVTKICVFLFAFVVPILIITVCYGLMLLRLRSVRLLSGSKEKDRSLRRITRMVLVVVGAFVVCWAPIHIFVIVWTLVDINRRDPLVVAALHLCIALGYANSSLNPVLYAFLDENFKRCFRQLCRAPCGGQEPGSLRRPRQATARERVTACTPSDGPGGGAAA
Summary of the method: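 Rat brain P2 synaptosomes, pretreated 60 min at room temperature in 0.1 M NaCl, 0.4 mM GDP, 50 mM HEPES pH 7.5 and 50 µg/mL trypsin inhibitor, then washed and frozen at -80 °C. Competition against [3H]DPDPE for 2 h at room temperature. Nonspecific binding defined with 2 µM unlabelled peptide. Filtered on GF/C and counted. Five to eight doses in duplicate, 3–5 independent preparations, mean ± SE. Ki via Cheng–Prusoff.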

[6] = target: Delta-type opioid receptor (Mus musculus) (UniProt P32300); assay: In vitro inhibitory activity against electrically evoked contractions of the mouse vas deferens (MVD); type: functional, tissue-based
Chain of Delta-type opioid receptor (Mus musculus) (P32300 whole entry): as the sequence (P32300 whole entry) above

[7] = target: Delta-type opioid receptor (Mus musculus) (UniProt P32300); conditions: Vas deferens

Row | SMILES | IC50 [1] [nM] | IC50 [2] [nM] | Selectivity [3] | Ki [4] [nM] | Ki [5] [nM] | Ke [6] [nM] | Ke [7] [nM]
1 | Cc1cc(O)cc(C)c1C[C@H](N)C(=O)N1Cc2ccccc2C[C@H]1C(=O)NCc1nc2ccccc2[nH]1 | 0.035 | 40.7 | – | – | – | – | –
2 | Cc1cc(O)cc(C)c1C[C@H](N)C(=O)N1Cc2ccccc2C[C@H]1C(=O)N[C@@H](CC(=O)O)c1nc2ccccc2[nH]1 | – | – | 122 | – | – | – | –
3 | Cc1cc(O)cc(C)c1C[C@H](N)C(=O)N1Cc2ccccc2C[C@H]1C(=O)N[C@@H](C)c1nc2ccccc2[nH]1 | – | 71.7 | 6.5 | 0.411 | 0.063 | – | –
4 | CC(C)[C@H](NC(=O)[C@H](CC(=O)O)NC(=O)[C@H](Cc1ccccc1)NC(=O)[C@H](C)NC(=O)[C@@H](N)Cc1ccc(O)cc1)C(=O)N[C@H](C(=O)NCC(=O)O)C(C)C | 0.3 | > 1200 | 1140 | 272 | 0.24 | – | –
5 | Cc1cc(O)cc(C)c1C[C@H](N)C(=O)N1Cc2ccccc2C[C@H]1C(=O)N[C@@H](CC(=O)O)C(N)=O (H-[Dmt]-[Tic]-Asp-NH2) | – | > 10000 | 8880 | 2560 | 0.289 | 7.58 | –
6 | Cc1cc(O)cc(C)c1C[C@H](N)C(=O)N1Cc2ccccc2C[C@H]1C(=O)N[C@@H](CC(N)=O)C(=O)O (H-[Dmt]-[Tic]-Asn-OH) | – | > 10000 | 73 | 80.3 | 1.1 | – | 5.88
7 | Cc1cc(O)cc(C)c1C[C@H](N)C(=O)N1Cc2ccccc2C[C@H]1C(=O)N[C@@H](Cc1nc2ccccc2[nH]1)C(=O)O | 0.015 | 1560 | 516 | 21.7 | 0.042 | – | –
8 | Cc1cc(O)cc(C)c1C[C@H](N)C(=O)N1Cc2ccccc2C[C@H]1C(=O)N[C@H](C)c1nc2ccccc2[nH]1 | 0.026 | 6.36 | 5 | 0.233 | 0.047 | – | –
9 | Cc1cc(O)cc(C)c1C[C@H](N)C(=O)N1Cc2ccccc2C[C@H]1C(=O)N[C@@H](C)C(N)=O (H-[Dmt]-[Tic]-Ala-NH2) | – | – | 195 | – | – | – | 10
10 | Cc1cc(O)cc(C)c1C[C@H](N)C(=O)N1Cc2ccccc2C[C@H]1C(=O)N[C@H](C)C(N)=O (H-[Dmt]-[Tic]-[dA]-NH2) | – | > 10000 | 158 | 47.5 | 0.301 | – | 25.1
11 | Cc1cc(O)cc(C)c1C[C@H](N)C(=O)N1Cc2ccccc2C[C@H]1C(=O)NCCc1nc2ccccc2[nH]1 | – | 108 | 82 | – | – | – | 4.78
12 | C[C@@H](NC(=O)[C@@H](N)Cc1ccc(O)cc1)C(=O)N[C@@H](Cc1ccccc1)C(=O)NCC(=O)N[C@@H](Cc1ccc(O)cc1)C(=O)N1CCC[C@H]1C(=O)N[C@@H](CO)C(N)=O [DERMORPHIN] | – | 1.21 | – | 1.22 | – | – | –
